Screening results as filed in PubChem.
In the library only some 8.4% were active in any assay of this set; here they are far more common.
E coli WT exp: growth inhibitors of wild-type E. coli, primary screen, strain BW25113, expanded library, OD600; OD600 absorbance; growth inhibition, % at 100 µM; 98,000 tested, 0.15% active;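 active = growth inhibition above about 50% at one test dose, limit read from the data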;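 note: growth measured after 20 h incubation at 37 °C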
Cav3 T inh: Cav3.2 calcium influx blockers – cell-based, Fluo-4 calcium fluorescence, FDSS, MLSMR library, primary screen; B-score at 10 µM; Cav3.2-expressing cells; active compounds read low; 100,000 tested, 4% active; Voltage-dependent T-type calcium channel subunit alpha-1H (Homo sapiens), O95180;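 active = single-dose well whose peak fluorescence ratio is a statistical outlier from its plate by either plate-standardised score or position-corrected B-score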
PostGolgi yeast: phenotypic screen on post-Golgi transport, primary screen; post-Golgi transport phenotypic cell assay; inhibition, % at 10 µM; 98,000 tested, 0.9% active;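 note: yeast cells grown in 1536-well plates; yeast grown about 18 h at 30C before absorbance read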
PostGolgi ctrl: growth inhibition of yeast control strain, primary screen, counter-screen for post-Golgi transport modulator project; efflux-deficient yeast background strain, growth absorbance A615, 16 h; inhibition, % at 10 µM; 98,000 tested, 5% active; AID 738, 2007
Ecoli tolC: growth inhibitors of E. coli tolC mutant, primary screen, strain BW25113 ΔtolC::kan, 384-well; 65,000 tested, 2.2% active; OD615; AID 573, 2007; growth inhibition, % at 10 µM (by protocol);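 active = growth inhibition at or above a cutoff equal to the mean over every tested compound plus 3 SD, cut at about 60% in these data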;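 note: growth measured after 20 h incubation at 37 °C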
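Test system: E. coli BW25113 ΔtolC::kan bacteria | Medium: Kanamycin-containing LB broth (50 µg/mL) | Dosing: One dose of 10 µM final | Times: 20 h incubation with compound, 37 °C | Detection: Optical density read at 615 nm | Read-out basis: Percent growth inhibition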
* = called active by the depositor. Cut-off read from the data, not from the text of the source, unless noted: active = inhibition above about 30%; inactive = the rest.

How did NC(=O)C1=C[C@@H](c2csc3ccccc23)C[C@@H](OCCCCO)O1 do in these assays?
Cav3 T inh: 1.2

How did Cc1c(C)n(CC(O)CN2C(=O)c3ccccc3S2(=O)=O)c2ccccc12 (configuration not stated) do in these assays?
E coli WT exp: 1; Cav3 T inh: -6.8*; PostGolgi yeast: 2; PostGolgi ctrl: 33*

What do the screens show for `COc1ccccc1-n1c(SCC(=O)NC2CCCCC2)nc2c(c1=O)SCC2`?
E coli WT exp: 5; PostGolgi yeast: 3; PostGolgi ctrl: 5; Ecoli tolC: 12

Results for O=C(O)c1ccc(Cl)c(NC(=O)C2CCCN2S(=O)(=O)c2cccc3nsnc23)c1 (configuration not stated) ?
E coli WT exp: 1; Cav3 T inh: 1.1; PostGolgi yeast: 12; PostGolgi ctrl: 12; Ecoli tolC: -1

How did CN(C)c1nc(N2CCCCC2)nc(N2CCCCC2)n1 do in these assays?
Ecoli tolC: 3

What do the screens show for `CC(=O)O/N=C/c1c(N2CCOCC2)n(C)c2ccccc12`?
E coli WT exp: 12; Cav3 T inh: -0.28; PostGolgi yeast: 26; PostGolgi ctrl: 10

What do the screens show for `COc1ccc(C2C(C#N)=C(N)Oc3cc4c(cc32)OCO4)cc1` (configuration not stated)?
E coli WT exp: 0; Cav3 T inh: -4*; PostGolgi yeast: 2; PostGolgi ctrl: 17; Ecoli tolC: 3

Results for Cc1ccc2c(c1)C(O)(c1c(C)[nH]c3ccccc13)C(=O)N2 (configuration not stated) ?
E coli WT exp: 0; Cav3 T inh: -4.1*; PostGolgi yeast: -5; PostGolgi ctrl: 10; Ecoli tolC: 4

Results for O=C(c1cccc(OC(F)F)c1)N1CCN(c2ncccn2)CC1 ?
E coli WT exp: -1; Cav3 T inh: -0.0007; PostGolgi yeast: 6; PostGolgi ctrl: 7; Ecoli tolC: -3

How did CCOc1ccc2nc(NC(=O)CS(=O)(=O)c3ccccc3)sc2c1 do in these assays?
E coli WT exp: 7; Cav3 T inh: -0.75; PostGolgi yeast: -4; PostGolgi ctrl: 51*; Ecoli tolC: 9

What do the screens show for `Nc1nc(Cl)cc(N2CCC(c3cc(-c4ccc(Cl)cc4)n[nH]3)CC2)n1`?
E coli WT exp: 0; Cav3 T inh: -0.002; PostGolgi yeast: 16; PostGolgi ctrl: 102*

How did c1ccc2c(c1)nc(N1CCOCC1)c1c3ccccc3[nH]c21 do in these assays?
E coli WT exp: -4; Cav3 T inh: -0.44; PostGolgi yeast: -6; PostGolgi ctrl: 26; Ecoli tolC: 27

What do the screens show for `CC(C)c1ccc2c(c1)C(c1ccc(N3CCOCC3)cc1)=NNC(c1cccs1)=N2`?
E coli WT exp: -12; Cav3 T inh: -5.1; PostGolgi yeast: -1; PostGolgi ctrl: 42*

Results for Cc1n[nH]c(C)c1CCOc1ccc(C(C)C)cc1 ?
E coli WT exp: 20; Cav3 T inh: -5.4*; PostGolgi yeast: 10; PostGolgi ctrl: 9

How did CCN1CCN(c2cc(C(C)(C)C)nc3c(-c4ccccc4)c(C)nn23)CC1 do in these assays?
E coli WT exp: 10; Cav3 T inh: -1.2; PostGolgi yeast: 21; PostGolgi ctrl: 76*

How did COc1ccc(CN(CC2CCCO2)C(=O)CN2C(=O)C(C)Oc3ccc(C)cc32)cc1OC (configuration not stated) do in these assays?
Cav3 T inh: 0.66

How did O=c1c(C(c2nnnn2C2CCCCC2)N2CCCCC2)coc2ccc(Cl)cc12 (configuration not stated) do in these assays?
E coli WT exp: 4; Cav3 T inh: -0.86; PostGolgi yeast: 77*; PostGolgi ctrl: 87*; Ecoli tolC: 15

How did COc1cc(/C=N/N=C(/N)c2nonc2N)cc(Br)c1OCc1cccc(C)c1 do in these assays?
E coli WT exp: -5; Cav3 T inh: -2.4; PostGolgi yeast: -9; PostGolgi ctrl: 33*

What do the screens show for `COc1cccc(-c2nnc(SCC(=O)N3CCCc4ccccc43)o2)c1`?
E coli WT exp: -19; PostGolgi yeast: 7; PostGolgi ctrl: 4; Ecoli tolC: 42

What do the screens show for `CCOC(=O)C1C(=O)OC(C)(C)C1C(C)C(=O)c1ccccc1` (configuration not stated)?
E coli WT exp: 0; Cav3 T inh: 1.2; PostGolgi yeast: 16; PostGolgi ctrl: 2

How did N#CC1=C(N)Oc2cc(O)ccc2C1c1ccncc1 (configuration not stated) do in these assays?
E coli WT exp: 11; Cav3 T inh: -4.6*; PostGolgi yeast: -3; PostGolgi ctrl: -2; Ecoli tolC: 0

Results for CN(C)c1nc(SCc2ccccc2Cl)nc2c1CCCC2 ?
E coli WT exp: -2; Cav3 T inh: 0.47; PostGolgi yeast: 59*; PostGolgi ctrl: 36*

How did O=C(NCC(c1cccnc1)N1CCN(c2ccc(F)cc2)CC1)c1cccc(Cl)c1 (configuration not stated) do in these assays?
E coli WT exp: 3; Cav3 T inh: -1.9; PostGolgi yeast: 77*; PostGolgi ctrl: 91*; Ecoli tolC: 6

What do the screens show for `Cc1ccc2oc3c(c(=O)c2c1)C(c1cccs1)N(CCCN(C)C)C3=O` (configuration not stated)?
Cav3 T inh: 0.82; Ecoli tolC: 2

What do the screens show for `COc1ccc(OC)c(/C=N/N(C)c2ccccc2)c1`?
E coli WT exp: 4; Cav3 T inh: -0.033; PostGolgi yeast: -1; PostGolgi ctrl: 32*

How did COc1ccc(NC(=O)CSc2nnc(C3CC3)n2N)cc1 do in these assays?
E coli WT exp: -1; Cav3 T inh: 0.84; PostGolgi yeast: 0; PostGolgi ctrl: 5; Ecoli tolC: -12

Results for CC(C)(C)NCC(O)COc1c(F)cc(Br)cc1F (configuration not stated) ?
E coli WT exp: 4; Cav3 T inh: 0.16; PostGolgi yeast: -2; PostGolgi ctrl: 4

How did Cc1noc(C)c1S(=O)(=O)N(CCc1ccccc1)Cc1ccccc1 do in these assays?
E coli WT exp: -1; Cav3 T inh: -4.7*; PostGolgi yeast: 4; PostGolgi ctrl: 18; Ecoli tolC: 63*

What do the screens show for `CC(C)(C)n1nc2c(c1NC(=O)COc1ccc(Cl)cc1)CSC2`?
E coli WT exp: 6; Cav3 T inh: -4.4*; PostGolgi yeast: -4; PostGolgi ctrl: -3; Ecoli tolC: -11

What do the screens show for `Cc1ccc(S(=O)(=O)NNc2ccccc2)cc1`?
E coli WT exp: -1; Cav3 T inh: -0.15; PostGolgi yeast: -6; PostGolgi ctrl: 19

Results for Cc1cc(C)n(-c2ccc(C(=O)C(C#N)c3nc4ccccc4n3C)cc2)n1 (configuration not stated) ?
E coli WT exp: -9; Cav3 T inh: 0.81; PostGolgi yeast: 13; PostGolgi ctrl: 33*; Ecoli tolC: -10

How did Cc1sc2ncnc(SCC(=O)NC(=O)NCc3ccco3)c2c1C do in these assays?
Cav3 T inh: -0.43; Ecoli tolC: 2

How did CCCCc1cc(=O)oc2cc(OCC(=O)N(CC)CC)c(Cl)cc12 do in these assays?
E coli WT exp: -11; Cav3 T inh: -3.1*; PostGolgi yeast: 6; PostGolgi ctrl: 10; Ecoli tolC: 11

What do the screens show for `COc1ccc(/C=C/c2ccncc2)c2ccccc12`?
E coli WT exp: 8; Cav3 T inh: -1.8; PostGolgi yeast: -1; PostGolgi ctrl: 43*
